Screens (PubChem)
iPSC survival up: enhancers of single-cell hiPSC survival, primary screen, ATPlite luminescence. hit rate 0.044% among 360,000. survival enhancement, % at 20 µM. 100% = ROCK inhibitor wells, 0% = DMSO; in the data active = survival enhancement above about 18%;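 note: cells exposed to compounds for 16 hours before the ATP read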
MC4R antagonist: MC4R antagonists of cAMP signaling, primary screen, cell-based, TR-FRET, antagonist arm of biased-ligand search | Melanocortin receptor 4 (Homo sapiens), P32245 | MC4R-expressing cells, MTII-stimulated cAMP, LANCE TR-FRET | inhibition, % at 6.5 µM | hit rate 0.48% among 360,000 | AID 540295, 2011;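 active = inhibition above its plate's cutoff, the mean of tested wells on that plate plus 3 SD, cut at about 29% in these data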;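 note: 0% = Melanotan II alone and 100% = Melanotan II plus saturating MCL0020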
Target sequence (P32245 whole entry, looked up): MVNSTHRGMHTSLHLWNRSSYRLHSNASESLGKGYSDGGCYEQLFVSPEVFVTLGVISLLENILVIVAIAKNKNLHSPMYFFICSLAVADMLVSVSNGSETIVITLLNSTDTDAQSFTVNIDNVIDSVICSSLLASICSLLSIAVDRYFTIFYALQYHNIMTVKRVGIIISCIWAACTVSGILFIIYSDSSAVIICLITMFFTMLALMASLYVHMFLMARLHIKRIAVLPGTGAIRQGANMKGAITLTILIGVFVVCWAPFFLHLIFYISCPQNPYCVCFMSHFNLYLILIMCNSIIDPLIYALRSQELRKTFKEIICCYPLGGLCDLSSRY
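Test system: U2OS cells stably expressing human melanocortin 4 receptor (MC4R); also added: Melanotan II challenge; compound: 6.5 µM single dose; timing: 30-min compound preincubation, 1-h Melanotan II challenge, 1-h detection, room temperature; signal: Eu-cAMP/anti-cAMP TR-FRET, emission 671 nm; repeats: one well per compound, no replicates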
MC4R ag barr: MC4R agonists recruiting beta-arrestin, primary screen, cell-based, luminescence, agonist arm of biased-ligand search; AID 540308, 2011; U2OS MC4R beta-arrestin complementation; percent of melanotan II response, DMSO zero; activation, % at 8.9 µM; Melanocortin receptor 4 (Homo sapiens), P32245; hit rate 0.98% among 360,000;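 active = activation above a per-plate cutoff, the mean activation of sample wells on that plate plus 3 SD, cut at about 8% in these data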
TbMetRS inhib: T. brucei MetRS inhibitors, primary screen, biochemical, luminescence; methionyl-tRNA synthetase (Trypanosoma brucei brucei); purified T. brucei MetRS, ATP depletion, Kinase-Glo luminescence; inhibition, % at 11.9 µM; hit rate 0.4% among 360,000; AID 624268, 2012;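 active = inhibition above a per-plate cutoff of the control wells' mean inhibition plus 3 SD, cut at about 5.5% in these data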;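 note: 0% = DMSO wells median and 100% = median of wells with control inhibitor compound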
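Dosing: 11.9 µM single point; system: parasite MetRS enzyme; technique: luminescence of leftover ATP; times: 15 min enzyme-compound preincubation, 2 h reaction, 10 min detection, 25 °C; replicates: each compound tested once; read-out basis: percent inhibition relative to median high and low control wells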
ABCB6 inh 2: ABCB6 transporter inhibitors, primary screen, K562-ABCB6 cells, flow cytometry, MLPCN library; fluorescence ratio to DMSO, % at 10 µM; hit rate 0.19% among 360,000; K562-ABCB6 porphyrin accumulation, 1 h; stronger effect = lower value; AID 602162, 2011;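 active = fluorescence ratio to DMSO below 75%, the collection mean minus 3 SD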;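 note: signal is porphyrin accumulated inside mitochondria; 100% equals median channel fluorescence of DMSO control wells; lower ratio means ABCB6 inhibition with less porphyrin fluorescence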
Granule exo inh: LAMP-1 surface exposure blockers, TALL-104 cells – cell-based, flow cytometry, MLPCN library, primary screen; TALL-104 LAMP-1 surface exposure; cells stimulated with thapsigargin and PMA; inhibition, % at 10 µM; hit rate 0.66% among 360,000; AID 651702, 2012;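 active = inhibition above about 55%, limit read from the data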
* = called active by the depositor; ? = inconclusive; / = no result given. An excerpt weighted towards active compounds, which were near 2.6% of everything screened.

SMILES | iPSC survival up | MC4R antagonist | MC4R ag barr | TbMetRS inhib | ABCB6 inh 2 | Granule exo inh
CCN=C1S/C(=C/c2ccc(-c3ccc(Cl)cc3C(=O)O)o2)C(=O)N1CC | 0 | 4 | -3 | 0 | 71* | -7
CCOC(=O)c1oc2ccccc2c1NC(=O)c1ccc2c(c1)OCO2 | -2 | 11 | 9.4* | -1 | 111 | 2
CCOC(=O)Nc1ccc2nc(Sc3ccc(Cl)cc3)sc2c1 | 0 | -17 | -2 | -2 | 93 | 25
CCn1c(SCC(=O)c2ccc3c(c2)Cc2ccccc2-3)nnc1-c1ccc(N)cc1 | -2 | 7 | 11* | 0 | 97 | 0
Cc1ccccc1OCCOC(=O)c1c(-c2ccccc2)noc1C | 3 | -20 | 1 | 0 | 91 | 94*
CC1=CN2C(=N)/C(=C/c3ccc([N+](=O)[O-])o3)C(=O)N=C2S1 | -1 | 27 | -2 | 1 | 803 | 80*
CC(/C=N/n1c(-c2ccc(Cl)cc2)n[nH]c1=S)=C\c1ccco1 | 1 | 10 | 2 | 0 | 106 | 18
CCCCCCSc1cccc(-c2nc3ccc(Cl)cn3c2NCCCC)c1 | -1 | -3 | 2 | 0 | 102 | 0
O=C(Nc1cccc(F)c1)NC1(C(=O)N2CCOCC2)CCCCC1 | 0 | 6 | -1 | 0 | 83 | 6
Cc1cc(C(=O)c2ccc3ccccc3c2)c(C)o1 | 0 | 11 | 1 | 1 | 96 | 73*
Cc1cc(S(=O)(=O)N2CCCCCC2)c(Cl)cc1Cl | -1 | 3 | -1 | 0 | 101 | 0
N#CCC(=O)N/N=C/c1cn(Cc2ccc(Cl)c(Cl)c2)c2ccccc12 | 0 | -8 | 20* | 0 | 102 | -2
COc1ccc(N2C(=O)CC(Sc3nccc(C)n3)C2=O)c(OC)c1 (stereo unspecified) | 28* | 15 | -1 | 0 | 96 | 6
CCCOc1ccc(CNC(=S)NCc2ccc(OC(C)C)cc2)cc1 | -2 | -2 | 6 | 0 | 95 | 1
CCCOc1ccc(CNC(=S)N/N=C/c2ccc([N+](=O)[O-])cc2)cc1 | 1 | -6 | 3 | -1 | 62* | 0
O=C(Nc1nc2ccccc2[nH]1)c1cccc(S(=O)(=O)N2CCOCC2)c1 | -3 | 15 | 0 | 0 | 101 | -2
Cc1ccc(CC2C(=O)N(c3cc(Cl)ccn3)C(=O)C2C)cc1 (stereo unspecified) | 0 | 4 | 0 | -1 | 96 | 1
COc1ccc(-c2noc(CNS(=O)(=O)c3ccc(NC(C)=O)cc3)n2)cc1 | 0 | -7 | 0 | 0 | 110 | 13
Cc1ccccc1OCc1nc(-c2ccc(NC(=O)c3ccc4c(c3)OCO4)cc2)no1 | -2 | 1 | 22* | -1 | 86 | -1
O=C(NCc1ccc2c(c1)OCO2)c1nc(S(=O)(=O)Cc2ccccc2)ncc1Cl | 1 | 1 | -6 | 0 | 53* | 35
C=CCc1cccc(CNc2nc3ccccc3n2CC)c1O | -2 | 0 | -1 | 40* | 94 | 5
COC(=O)c1sccc1-c1ccc(/C=N/OC(=O)c2ccccc2)o1 | -2 | 5 | -2 | -1 | 54* | -3
Cc1cccc(NC(=O)COC(=O)CCCC2=NS(=O)(=O)c3ccccc3N2)c1 | 0 | 6 | -2 | 0 | 103 | 2
N#Cc1ccc(C(=O)OCC(=O)N2CCOCC2)cc1 | 0 | 5 | -1 | 0 | 96 | -5
CCn1c(P(C)(=O)O)nc2cc(NC(=O)c3ccccc3Cl)ccc21 | -3 | 0 | -1 | -1 | 94 | 0
SMILES | iPSC survival up | MC4R antagonist | MC4R ag barr | TbMetRS inhib | ABCB6 inh 2 | Granule exo inh
COC(=O)c1ccc(C2C(Oc3ccccc3)C(=O)N2CCc2ccc(OC)c(OC)c2)cc1 (stereo unspecified) | 0 | 6 | 8.9* | -2 | 99 | -3
Cc1ccc(-c2cc(C(F)(F)F)nn2-c2ccc(S(N)(=O)=O)cc2)cc1 | 0 | 5 | 8.5* | 0 | 890 | -5
CCC1CCc2c(sc3nc(SCC(=O)NCc4ccco4)n(-c4ccccc4)c(=O)c23)C1 (stereo unspecified) | -1 | 9 | 8.7* | -1 | 113 | 3
COc1cc2nc(Nc3ccc(C)c(C)c3)nc(N)c2cc1OC | 0 | 3 | 0 | 1 | 106 | ?
COc1ccc(CC(=O)NCC(=O)NCc2cc(=O)n(C)c(=O)n2C)cc1 | 1 | 7 | -4 | 0 | 102 | -2
CCN(CC(=O)Nc1ccc(NC(C)=O)cc1)C(=O)CCN1C(=O)c2cccc([N+](=O)[O-])c2C1=O | 0 | 5 | -2 | -1 | 107 | -1
COc1cccc(CNC(=O)N[C@@H](CC(C)C)C(=O)O)c1 | -4 | 5 | 0 | 0 | 63* | -2
COCCNC(=O)C(=O)c1c(-c2ccccc2)[nH]c2ccccc12 | 0 | -2 | 0 | 0 | 92 | -1
Cn1nc([N+](=O)[O-])c(C(C#N)c2nc3ccccc3n2C)c(Cl)c1=O (stereo unspecified) | -1 | 23 | 0 | 1 | 102 | 71*
O=S(=O)(c1ccccc1)N1CCN(c2nc(-c3cccnc3)nc3ccccc23)CC1 | 3 | 11 | 3 | -1 | 96 | 6
O=C1NC(=S)N(C(=O)c2ccc(F)cc2)/C1=C/c1cccnc1 | 0 | 2 | -1 | -1 | 15* | -4
Cc1ccc2nc(SCC(=O)Nc3cccc(S(=O)(=O)N(C)C)c3)[nH]c2c1 | 2 | 8 | -1 | 1 | 94 | 3
COC(=O)c1cn(NC(=O)c2cccc(N(C)C)c2)c(=O)c2ccccc12 | -2 | -4 | 4 | -2 | 72* | -3
N#Cc1c(Nc2ccc(Cl)cc2)s[nH]c1=O | 0 | 0 | -3 | -1 | 104 | 83*
Cc1ccc(-c2cc(C(=O)O)c3ccccc3n2)s1 | 0 | 2 | -2 | 0 | 98 | -2
C/C(=N/NC(=O)Cn1nc2ccccc2n1)c1ccc(F)cc1 | -2 | -3 | -3 | 0 | 74* | 2
